Measured values published in ChEMBL document CHEMBL3414565, “Discovery of novel AHLs as potent antiproliferative agents” (Eur J Med Chem, 2015).

Assays:
[1] = tested on: HEK293; assay: Cytotoxicity against human HEK293 cells after 72 hrs by MTT assay; format: cell-based; conditions: HEK293, 72 h
[2] = tested on: MCF7; assay: Cell cycle arrest in human MCF7 cells assessed as accumulation at S phase at 8 uM after 24 hrs by propidium iodide staining-based flow cytometry (reference value: 40.08%); format: functional
[3] = tested on: MCF7; assay: Cell cycle arrest in human MCF7 cells assessed as accumulation at S phase at 4 uM after 12 hrs by propidium iodide staining-based flow cytometry (reference value: 26.65%); format: functional
[4] = tested on: MCF7; assay: Induction of apoptosis in human MCF7 cells assessed as viable cells at 2 uM after 12 hrs by annexin V-FITC/propidium iodide staining-based flow cytometry (reference value: 85.4%); format: functional; conditions: MCF7, 12 h, read-out: Activity
Procedure, shortened: (§1)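 MCF-7 cells were plated at 5.0 × 10^6 cells/mL and held 12 or 24 h at 37 °C. Exponentially growing cells then received complete medium (blank) or compound at 0, 2, 4 or 8 for 12 or 24 h. Harvested cells were stained with Annexin V-FITC/PI and analysed by flow cytometry. Quadrants were scored as live, early apoptotic (annexin+/PI−), late apoptotic (double positive) and damaged (PI+ only).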

[5] = tested on: MCF7; assay: Cell cycle arrest in human MCF7 cells assessed as accumulation at G1/G0 phase at 8 uM after 24 hrs by propidium iodide staining-based flow cytometry (reference value: 46.77%); format: functional
[6] = tested on: MCF7; assay: Cell cycle arrest in human MCF7 cells assessed as accumulation at G1/G0 phase at 2 uM after 12 hrs by propidium iodide staining-based flow cytometry (reference value: 60.51%); format: functional
[7] = tested on: MCF7; assay: Cell cycle arrest in human MCF7 cells assessed as accumulation at G2/M phase at 4 uM after 12 hrs by propidium iodide staining-based flow cytometry (reference value: 16.53%); format: functional
[8] = tested on: MCF7; assay: Induction of apoptosis in human MCF7 cells assessed as viable cells at 8 uM after 12 hrs by annexin V-FITC/propidium iodide staining-based flow cytometry (reference value: 85.4%); format: functional; conditions: MCF7, 12 h, read-out: Activity; procedure, shortened: as §1
[9] = tested on: MCF7; assay: Induction of apoptosis in human MCF7 cells assessed as viable cells at 8 uM after 24 hrs by annexin V-FITC/propidium iodide staining-based flow cytometry (reference value: 87.1%); format: functional; conditions: MCF7, 24 h, read-out: Activity
[10] = tested on: MCF7; assay: Induction of apoptosis in human MCF7 cells assessed as early apoptotic cells at 8 uM after 24 hrs by annexin V-FITC/propidium iodide staining-based flow cytometry (reference value: 4.5%); format: functional; procedure, shortened: as §1
[11] = tested on: MCF7; assay: Cell cycle arrest in human MCF7 cells assessed as accumulation at G2/M phase at 4 uM after 24 hrs by propidium iodide staining-based flow cytometry (reference value: 16.27%); format: functional
[12] = tested on: MCF7; assay: Induction of apoptosis in human MCF7 cells assessed as early apoptotic cells at 4 uM after 24 hrs by annexin V-FITC/propidium iodide staining-based flow cytometry (reference value: 4.5%); format: functional; procedure, shortened: as §1
[13] = tested on: MCF7; assay: Cell cycle arrest in human MCF7 cells assessed as accumulation at G2/M phase at 8 uM after 24 hrs by propidium iodide staining-based flow cytometry (reference value: 16.27%); format: functional
[14] = tested on: MCF7; assay: Cell cycle arrest in human MCF7 cells assessed as accumulation at G1/G0 phase at 4 uM after 24 hrs by propidium iodide staining-based flow cytometry (reference value: 46.77%); format: functional
[15] = tested on: MCF7; assay: Cell cycle arrest in human MCF7 cells assessed as accumulation at G1/G0 phase at 4 uM after 12 hrs by propidium iodide staining-based flow cytometry (reference value: 60.51%); format: functional
[16] = tested on: MCF7; assay: Induction of apoptosis in human MCF7 cells assessed as viable cells at 4 uM after 12 hrs by annexin V-FITC/propidium iodide staining-based flow cytometry (reference value: 85.4%); format: functional; conditions: MCF7, 12 h, read-out: Activity; procedure, shortened: as §1
[17] = tested on: MCF7; assay: Induction of apoptosis in human MCF7 cells at 2 to 8 uM by annexin V-FITC/propidium iodide staining-based flow cytometry; format: functional, cell-based; conditions: TDE = time-dependent effect
[18] = tested on: MCF7; assay: Induction of apoptosis in human MCF7 cells assessed as late apoptotic cells at 4 uM after 12 hrs by annexin V-FITC/propidium iodide staining-based flow cytometry (reference value: 2.7%); format: functional; procedure, shortened: as §1
[19] = tested on: MCF7; assay: Induction of apoptosis in human MCF7 cells assessed as early apoptotic cells at 8 uM after 12 hrs by annexin V-FITC/propidium iodide staining-based flow cytometry (reference value: 7.2%); format: functional; procedure, shortened: as §1
[20] = tested on: MCF7; assay: Cell cycle arrest in human MCF7 cells assessed as accumulation at S phase at 2 uM after 12 hrs by propidium iodide staining-based flow cytometry (reference value: 26.65%); format: functional
[21] = tested on: MCF7; assay: Induction of apoptosis in human MCF7 cells assessed as necrotic cells at 8 uM after 12 hrs by annexin V-FITC/propidium iodide staining-based flow cytometry (reference value: 4.7%); format: functional; procedure, shortened: as §1
[22] = tested on: MCF7; assay: Induction of apoptosis in human MCF7 cells assessed as necrotic cells at 2 uM after 12 hrs by annexin V-FITC/propidium iodide staining-based flow cytometry (reference value: 4.7%); format: functional; procedure, shortened: as §1
[23] = tested on: MCF7; assay: Induction of apoptosis in human MCF7 cells assessed as early apoptotic cells at 2 uM after 12 hrs by annexin V-FITC/propidium iodide staining-based flow cytometry (reference value: 7.2%); format: functional; procedure, shortened: as §1
[24] = tested on: MCF7; assay: Induction of apoptosis in human MCF7 cells assessed as late apoptotic cells at 2 uM after 24 hrs by annexin V-FITC/propidium iodide staining-based flow cytometry (reference value: 2.1%); format: functional; procedure, shortened: as §1
[25] = tested on: MCF7; assay: Induction of apoptosis in human MCF7 cells assessed as necrotic cells at 2 uM after 24 hrs by annexin V-FITC/propidium iodide staining-based flow cytometry (reference value: 6.2%); format: functional; procedure, shortened: as §1
[26] = Cytotoxicity against human GES-1 cells after 72 hrs by MTT assay; format: cell-based; conditions: GES1, 72 h
[27] = tested on: MCF7; assay: Induction of apoptosis in human MCF7 cells assessed as late apoptotic cells at 4 uM after 24 hrs by annexin V-FITC/propidium iodide staining-based flow cytometry (reference value: 2.1%); format: functional; procedure, shortened: as §1
[28] = tested on: MCF7; assay: Induction of apoptosis in human MCF7 cells assessed as viable cells at 4 uM after 24 hrs by annexin V-FITC/propidium iodide staining-based flow cytometry (reference value: 87.1%); format: functional; conditions: MCF7, 24 h, read-out: Activity; procedure, shortened: as §1
[29] = tested on: MCF7; assay: Induction of apoptosis in human MCF7 cells assessed as necrotic cells at 8 uM after 24 hrs by annexin V-FITC/propidium iodide staining-based flow cytometry (reference value: 6.2%); format: functional; procedure, shortened: as §1
[30] = tested on: MCF7; assay: Cell cycle arrest in human MCF7 cells assessed as accumulation at G1/G0 phase at 2 uM after 24 hrs by propidium iodide staining-based flow cytometry (reference value: 46.77%); format: functional
[31] = tested on: MCF7; assay: Cell cycle arrest in human MCF7 cells assessed as accumulation at G1/G0 phase at 8 uM after 12 hrs by propidium iodide staining-based flow cytometry (reference value: 60.51%); format: functional
[32] = tested on: MCF7; assay: Cell cycle arrest in human MCF7 cells assessed as accumulation at G2/M phase at 8 uM after 12 hrs by propidium iodide staining-based flow cytometry (reference value: 16.53%); format: functional

## O=C(CSC(=S)N[C@H]1CCOC1=O)Nc1ccc(C(=O)/C=C/c2ccccc2Cl)cc1
[1]
  IC50: 21.1 µM
[2]
  Activity: 33.39%
[3]
  Activity: 24.4%
[4]
  viability at 2 µM: 82.1%
[5]
  Activity: 14.45%
[6]
  Activity: 67.5%
[7]
  Activity: 20.51%
[8]
  viability at 8 µM: 75.9%
[9]
  viability at 8 µM: 46%
[10]
  Activity: 43.2%
[11]
  Activity: 47.37%
[12]
  Activity: 23.6%
[13]
  Activity: 63.06%
[14]
  Activity: 39.43%
[15]
  Activity: 58.39%
[16]
  viability at 4 µM: 77.9%
[17]
  Activity: tde
[18]
  Activity: 1.7%
[19]
  Activity: 19%
[20]
  Activity: 23.92%
[21]
  Activity: 3.5%
[22]
  Activity: 4.9%
[23]
  Activity: 11.4%
[24]
  Activity: 2.1%
[25]
  Activity: 5.7%
[26]
  IC50: 23.5 µM
[27]
  Activity: 3%
[28]
  viability at 4 µM: 69.3%
[29]
  Activity: 4.8%
[30]
  Activity: 40.44%
[31]
  Activity: 46.48%
[32]
  Activity: 33.6%
